{"source": "ChEMBL document CHEMBL4308843", "about": "“Identification of ABX-1431, a Selective Inhibitor of Monoacylglycerol Lipase and Clinical Candidate for Treatment of Neurological Disorders” (J Med Chem, 2018)", "key": {"[1]": {"biological_target": "T1, Monoglyceride lipase (Rattus norvegicus) (UniProt Q8R431)", "T1 sequence (whole entry)": "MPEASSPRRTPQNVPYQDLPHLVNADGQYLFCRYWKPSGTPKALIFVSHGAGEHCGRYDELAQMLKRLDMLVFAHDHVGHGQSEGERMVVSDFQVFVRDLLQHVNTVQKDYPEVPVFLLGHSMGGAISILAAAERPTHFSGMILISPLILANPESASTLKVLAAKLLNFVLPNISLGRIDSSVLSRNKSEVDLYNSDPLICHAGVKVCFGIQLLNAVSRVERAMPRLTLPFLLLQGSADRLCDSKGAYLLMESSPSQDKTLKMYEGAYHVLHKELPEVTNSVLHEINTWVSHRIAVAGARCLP", "experiment": "Inhibition of MGLL in rat brain membrane homogenates at 0.001 to 10 uM preincubated for 30 mins followed by FP-Rh addition after 30 mins by gel-based ABPP assay", "format": "cell membranes", "procedure,_shortened": "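Brain protein homogenates (1 mg/mL) treated with compound 0.001–10 µM or DMSO, 30 min at 37°C, then 1 µM FP-Rh (MGLL) or HT-01 (ABHD6), 30 min at 25°C.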"}, "[2]": {"biological_target": "Cytochrome P450 2D6 (Homo sapiens, UniProt P10635)", "sequence (P10635 whole entry)": "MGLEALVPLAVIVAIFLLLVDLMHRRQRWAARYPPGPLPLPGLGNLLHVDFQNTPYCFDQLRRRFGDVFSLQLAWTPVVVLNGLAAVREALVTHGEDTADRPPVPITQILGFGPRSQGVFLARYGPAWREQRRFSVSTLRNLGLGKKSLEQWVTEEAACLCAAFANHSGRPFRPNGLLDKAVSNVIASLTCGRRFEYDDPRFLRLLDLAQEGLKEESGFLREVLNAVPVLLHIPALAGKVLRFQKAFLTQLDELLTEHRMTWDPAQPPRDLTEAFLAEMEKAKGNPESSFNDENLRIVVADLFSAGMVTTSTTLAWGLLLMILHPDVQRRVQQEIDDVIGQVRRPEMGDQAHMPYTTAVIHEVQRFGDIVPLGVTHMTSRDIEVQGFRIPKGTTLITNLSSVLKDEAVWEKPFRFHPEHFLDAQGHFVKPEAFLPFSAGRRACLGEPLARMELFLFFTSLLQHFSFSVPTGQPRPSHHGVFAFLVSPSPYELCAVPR", "experiment": "Inhibition of recombinant human CYP2D6", "format": "ADME"}, "[3]": {"experiment": "Volume of distribution at steady state in Beagle dog at 1 mg/kg, iv or 1 mg/kg, po by LC-MS analysis", "format": "ADME, organism-based, Canis lupus familiaris", "conditions": "in vivo, read-out: Vdss", "procedure,_shortened": "(§1)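 Male beagle dogs (n = 3 per route), 10–12 months old, were dosed at 1 mg/kg iv or po in PEG400/ethanol/PBS (7/2/1), fasted overnight to 2 h post-dose. Peripheral venous blood was sampled to 24 h into K2EDTA and plasma frozen at −80 °C. Plasma was quantified by HPLC-MS/MS, with noncompartmental analysis.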"}, "[4]": {"biological_target": "hERG (KCNH2) (Homo sapiens, UniProt Q12809)", "sequence (Q12809 whole entry)": "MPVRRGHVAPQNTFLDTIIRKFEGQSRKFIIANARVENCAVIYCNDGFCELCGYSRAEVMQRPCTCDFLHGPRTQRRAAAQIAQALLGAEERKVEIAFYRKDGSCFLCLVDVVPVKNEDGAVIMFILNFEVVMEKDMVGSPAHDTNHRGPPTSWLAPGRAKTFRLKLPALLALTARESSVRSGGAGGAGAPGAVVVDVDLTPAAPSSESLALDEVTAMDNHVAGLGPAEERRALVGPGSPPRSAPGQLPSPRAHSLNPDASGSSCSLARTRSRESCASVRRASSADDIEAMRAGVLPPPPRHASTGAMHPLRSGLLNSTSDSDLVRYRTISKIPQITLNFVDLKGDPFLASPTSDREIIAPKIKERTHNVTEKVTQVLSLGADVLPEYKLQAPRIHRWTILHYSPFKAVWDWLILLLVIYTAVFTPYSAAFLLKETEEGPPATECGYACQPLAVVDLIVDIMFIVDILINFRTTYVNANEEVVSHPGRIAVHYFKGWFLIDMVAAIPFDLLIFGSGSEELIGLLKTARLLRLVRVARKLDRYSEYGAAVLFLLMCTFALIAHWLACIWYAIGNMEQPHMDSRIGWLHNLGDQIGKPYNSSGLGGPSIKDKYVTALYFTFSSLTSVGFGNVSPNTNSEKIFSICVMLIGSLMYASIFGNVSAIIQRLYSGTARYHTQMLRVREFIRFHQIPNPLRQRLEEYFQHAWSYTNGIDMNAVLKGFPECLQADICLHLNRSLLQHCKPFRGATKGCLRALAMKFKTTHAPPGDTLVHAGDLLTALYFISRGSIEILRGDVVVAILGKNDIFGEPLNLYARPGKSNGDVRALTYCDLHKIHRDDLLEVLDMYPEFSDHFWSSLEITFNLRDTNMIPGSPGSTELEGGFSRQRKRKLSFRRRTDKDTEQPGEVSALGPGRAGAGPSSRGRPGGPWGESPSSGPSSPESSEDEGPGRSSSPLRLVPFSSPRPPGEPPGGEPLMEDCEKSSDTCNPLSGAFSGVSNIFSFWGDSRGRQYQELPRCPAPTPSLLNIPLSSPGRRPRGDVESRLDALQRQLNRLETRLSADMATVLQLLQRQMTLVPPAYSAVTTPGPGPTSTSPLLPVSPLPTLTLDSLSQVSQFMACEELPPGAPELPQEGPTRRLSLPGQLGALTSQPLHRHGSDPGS", "experiment": "Inhibition of human ERG"}, "[5]": {"test_system": "Rattus norvegicus", "experiment": "Effect on spontaneous locomotor activity in Sprague-Dawley rat assessed as locomotor counts at 10 mg/kg, po monitored over 10 mins period", "format": "ADME, organism-based", "conditions": "in vivo", "procedure,_shortened": "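Male Sprague Dawley rats (175–200 g) received vehicle (0.5% methylcellulose) or 10 mg/kg orally. Four hours later, spontaneous locomotor frequency was recorded for 10 min in a vibration-sensing Laboras cage system; n = 10 per group.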"}, "[6]": {"experiment": "Clearance in Beagle dog at 1 mg/kg, iv or 1 mg/kg, po by LC-MS analysis", "format": "ADME, organism-based, Canis lupus familiaris", "conditions": "in vivo", "procedure,_shortened": "as §1"}, "[7]": {"experiment": "Substrate activity at BCRP (unknown origin) at 10 uM", "format": "ADME", "conditions": "human"}, "[8]": {"test_system": "Rattus norvegicus", "experiment": "Antinociceptive activity in po dosed Sprague-Dawley rat brain assessed as inhibition of ABHD6 activity measured after 4 hrs post dose in presence of FP-Rh probe by gel-based ABPP assay", "format": "functional", "procedure,_shortened": "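Male Sprague Dawley rats, 6–12 weeks old, given single oral doses (0.03–10 mg/kg) in 0.5% methylcellulose at 5 mL/kg. Brains were taken 4 h post-dose and forebrain sections excised from one hemisphere. Brain proteome was labeled with FP-Rh (1 µM, 30 min) and analyzed by SDS-PAGE with in-gel fluorescence. Band intensity was normalized to vehicle.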"}, "[9]": {"experiment": "Cmax in Beagle dog at 1 mg/kg, po by LC-MS analysis", "conditions": "in vivo"}, "[10]": {"test_system": "Rattus norvegicus", "experiment": "Antinociceptive activity in Sprague-Dawley rat assessed as reduction in formalin-evoked paw licking duration at 3 mg/kg, po administered 4 hrs prior to formalin challenge and measured between 10 to 30 mins post formalin challenge", "format": "functional, organism-based"}, "[11]": {"biological_target": "ATP-dependent translocase ABCB1 (Homo sapiens, UniProt P08183)", "sequence (P08183 whole entry)": "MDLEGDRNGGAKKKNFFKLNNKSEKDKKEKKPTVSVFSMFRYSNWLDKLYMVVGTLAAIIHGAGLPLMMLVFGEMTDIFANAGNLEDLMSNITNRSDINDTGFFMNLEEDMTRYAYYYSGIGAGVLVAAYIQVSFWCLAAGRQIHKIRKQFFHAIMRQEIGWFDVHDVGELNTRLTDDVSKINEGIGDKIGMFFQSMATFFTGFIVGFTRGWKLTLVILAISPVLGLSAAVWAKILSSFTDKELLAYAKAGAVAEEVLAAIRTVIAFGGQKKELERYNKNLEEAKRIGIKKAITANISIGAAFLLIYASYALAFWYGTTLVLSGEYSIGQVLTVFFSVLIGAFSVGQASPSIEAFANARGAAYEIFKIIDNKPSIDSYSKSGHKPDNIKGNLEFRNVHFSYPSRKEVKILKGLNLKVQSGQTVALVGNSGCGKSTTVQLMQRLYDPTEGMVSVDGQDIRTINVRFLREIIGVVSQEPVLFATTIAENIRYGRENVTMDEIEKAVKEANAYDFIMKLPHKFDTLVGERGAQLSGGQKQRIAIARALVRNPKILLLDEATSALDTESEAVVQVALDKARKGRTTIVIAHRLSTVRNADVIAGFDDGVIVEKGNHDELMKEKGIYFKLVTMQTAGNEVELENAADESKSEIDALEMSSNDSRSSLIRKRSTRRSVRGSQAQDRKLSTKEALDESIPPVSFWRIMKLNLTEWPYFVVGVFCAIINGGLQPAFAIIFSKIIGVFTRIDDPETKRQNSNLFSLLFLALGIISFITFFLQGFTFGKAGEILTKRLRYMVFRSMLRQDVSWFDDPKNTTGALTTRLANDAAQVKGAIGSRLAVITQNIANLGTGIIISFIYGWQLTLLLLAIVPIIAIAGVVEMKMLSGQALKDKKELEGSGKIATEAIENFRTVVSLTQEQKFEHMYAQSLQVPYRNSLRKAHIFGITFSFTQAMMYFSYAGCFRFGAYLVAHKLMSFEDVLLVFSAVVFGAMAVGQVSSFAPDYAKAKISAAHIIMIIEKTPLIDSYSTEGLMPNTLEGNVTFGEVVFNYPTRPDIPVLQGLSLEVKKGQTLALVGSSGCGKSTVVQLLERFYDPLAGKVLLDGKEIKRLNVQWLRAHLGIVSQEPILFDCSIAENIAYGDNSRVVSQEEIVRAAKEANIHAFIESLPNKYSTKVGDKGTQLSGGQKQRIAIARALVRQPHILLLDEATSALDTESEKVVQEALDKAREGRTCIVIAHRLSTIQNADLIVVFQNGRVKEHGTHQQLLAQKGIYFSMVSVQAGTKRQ", "experiment": "Inhibition of P-gp (unknown origin) at 10 uM", "format": "ADME"}, "[12]": {"biological_target": "Cytochrome P450 3A4 (Homo sapiens, UniProt P08684)", "sequence (P08684 whole entry)": "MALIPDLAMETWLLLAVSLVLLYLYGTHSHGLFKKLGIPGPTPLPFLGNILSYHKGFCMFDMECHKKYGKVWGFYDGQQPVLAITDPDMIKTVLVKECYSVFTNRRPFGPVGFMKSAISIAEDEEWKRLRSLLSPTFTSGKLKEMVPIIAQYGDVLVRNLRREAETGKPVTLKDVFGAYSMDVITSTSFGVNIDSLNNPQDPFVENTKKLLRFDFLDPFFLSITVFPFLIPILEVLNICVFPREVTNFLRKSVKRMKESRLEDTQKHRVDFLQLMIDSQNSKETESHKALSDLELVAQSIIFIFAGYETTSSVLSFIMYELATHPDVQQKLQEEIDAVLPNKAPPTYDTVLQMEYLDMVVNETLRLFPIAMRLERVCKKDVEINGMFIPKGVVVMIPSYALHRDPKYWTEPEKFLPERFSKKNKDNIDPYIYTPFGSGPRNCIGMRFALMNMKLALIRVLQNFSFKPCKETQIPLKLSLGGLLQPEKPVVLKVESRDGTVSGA", "experiment": "Inhibition of recombinant human CYP3A4", "format": "ADME"}, "[13]": {"test_system": "Mus musculus", "experiment": "In-vivo inhibition of MGLL in ICR mouse brain assessed as target engagement at 5 mg/kg, po measured 4 hrs post dose by gel-based ABPP assay relative to control", "format": "functional", "parameters": "scale not given: the % may be the effect or the level left", "procedure,_shortened": "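Mice received a single 5 mg/kg oral gavage dose. Whole brains were collected 4 h post-dose and target engagement was read by gel-based ABPP with FP-Rh probe.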"}, "[14]": {"test_system": "Mus musculus", "experiment": "In vivo inhibition of MGLL in ICR mouse brain at 25 mg/kg, po measured at 4 hrs post dose in presence of FP-Rh probe by gel-based ABPP assay", "format": "functional, organism-based"}, "[15]": {"experiment": "Intrinsic clearance in human liver microsomes", "format": "ADME, Microsome", "conditions": "read-out: CLH"}, "[16]": {"experiment": "Tmax in Beagle dog at 1 mg/kg, iv or 1 mg/kg, po by LC-MS analysis", "format": "ADME, organism-based, Canis lupus familiaris", "conditions": "in vivo", "procedure,_shortened": "as §1"}, "[17]": {"experiment": "Tmax in Sprague-Dawley rat at 1 mg/kg, iv or 5 mg/kg, po by LC-MS analysis", "format": "ADME, organism-based", "conditions": "in vivo", "procedure,_shortened": "(§2)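 Rats (n = 3 per route) were dosed at 1 mg/kg iv (70% PEG400 in HPBCD/saline) or 5 mg/kg po (70% PEG400 in 0.5% CMC/saline), fasted overnight to 4 h post-dose. Jugular-catheter blood (~100 µL) was sampled to 24 h into 400 µL acetonitrile to stop esterases. Samples were quantified by HPLC-MS/MS, with noncompartmental analysis.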"}, "[18]": {"experiment": "Stability in Sprague-Dawley rat plasma", "format": "ADME, cell-free"}, "[19]": {"organism": "Canis lupus familiaris", "experiment": "Inhibition of ABHD6 in dog brain membrane homogenates at 0.001 to 10 uM preincubated for 30 mins followed by FP-Rh addition after 30 mins by gel-based ABPP assay", "format": "cell membranes", "procedure,_shortened": "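Dog brain membrane homogenates (1 mg/mL protein) were preincubated with 0.001-10 µM inhibitor or DMSO for 30 min at 37°C. They were then labelled with 1 µM probe (FP-Rh or HT-01) for 30 min at 25°C. Reactions were quenched in SDS-PAGE loading buffer and scanned in-gel. ABHD6 band intensities were normalised to DMSO.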"}, "[20]": {"organism": "Canis lupus familiaris", "experiment": "Inhibition of MGLL in dog brain membrane homogenates at 0.001 to 10 uM preincubated for 30 mins followed by FP-Rh addition after 30 mins by gel-based ABPP assay", "format": "cell membranes", "procedure,_shortened": "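Brain membrane homogenates (1 mg/mL protein) were preincubated with 0.001-10 µM inhibitor or DMSO for 30 min at 37°C, then labelled with 1 µM FP-Rh for 30 min at 25°C. Reactions were quenched in SDS-PAGE loading buffer, run on 10% gels and scanned in-gel. MGLL band intensities were normalised to DMSO (100%).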"}, "[21]": {"test_system": "Mus musculus", "experiment": "In vivo inhibition of MGLL in po dosed ICR mouse brain assessed as increase in 2-AG measured at 4 hrs post dose by LC-MS/MS analysis", "format": "functional, organism-based", "procedure,_shortened": "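Male ICR mice, 6–12 weeks old, single oral gavage 0.5–32 mg/kg in PEG400:ethanol:PBS (7/2/1), 5 mL/kg, n = 3. Killed at 4 h; one brain hemisphere for gel-based ABPP with FP-Rh (MGLL band quantified), the other for 2-AG by LC-MS/MS.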"}, "[22]": {"experiment": "Cmax in Sprague-Dawley rat at 5 mg/kg, po by LC-MS analysis", "format": "ADME, organism-based", "parameters": "dose 5 mg/kg, route oral", "conditions": "in vivo", "procedure,_shortened": "as §2"}}, "note": "pIC50: −log10 of the molar value. Calls of active or inactive are those of the source. The calls are words filed in the database; no cut-off is given here.", "data": [{"smiles": "O=C(OC(C(F)(F)F)C(F)(F)F)N1CCN(Cc2ccc(C(F)(F)F)cc2N2CCCC2)CC1", "note": "[ELCUBRAGISTAT]", "values": [{"measurement": "inhibition", "setting": "[1]", "value": "Active"}, {"measurement": "pIC50", "setting": "[2]", "value": 5.19}, {"measurement": "Vd", "setting": "[3]", "value": 1.2, "unit": "L/kg"}, {"measurement": "IC20", "setting": "[4]", "value": 7, "unit": "µM"}, {"measurement": "Activity", "setting": "[5]", "value": "Non-Toxic"}, {"measurement": "clearance", "setting": "[6]", "value": 6.3, "unit": "mL/min/kg"}, {"measurement": "Activity", "setting": "[7]", "value": "Not Active"}, {"measurement": "ED50", "setting": "[8]", "value": 2.9, "unit": "mg/kg"}, {"measurement": "Cmax", "setting": "[9]", "value": 777, "unit": "nM"}, {"measurement": "Activity", "setting": "[10]", "value": "Active"}, {"measurement": "inhibition (INH)", "setting": "[11]", "value": "Not Active"}, {"measurement": "pIC50", "setting": "[12]", "value": "< 4.30"}, {"measurement": "Activity", "setting": "[13]", "value": 100, "unit": "%"}, {"measurement": "inhibition", "setting": "[14]", "value": "Active"}, {"measurement": "microsomal CLint", "setting": "[15]", "value": 19, "unit": "µL/min/mg"}, {"measurement": "Tmax", "setting": "[16]", "value": 1, "unit": "h"}, {"measurement": "Tmax", "setting": "[17]", "value": 8, "unit": "h"}, {"measurement": "Stability", "setting": "[18]", "value": "Unstable"}, {"measurement": "inhibition", "setting": "[19]", "value": "Active"}, {"measurement": "inhibition", "setting": "[20]", "value": "Active"}, {"measurement": "inhibition", "setting": "[21]", "value": "Dose-dependent effect"}, {"measurement": "Cmax", "setting": "[22]", "value": 688, "unit": "nM"}]}]}
